From ChEMBL document CHEMBL3769387, “α-Glucosidase inhibition and antihyperglycemic activity of flavonoids from Ampelopsis grossedentata and the flavonoid derivatives” (Bioorg Med Chem, 2016)
Blank lines part the entries; values can stand above or below the compound they belong to. Calls of active or inactive are those of the source. No cut-off for these calls is given here.

Assays:
[1] = Inhibition of Saccharomyces cerevisiae alpha-glucosidase using p-nitrophenyl-alpha-D-glucopyranoside as substrate preincubated for 10 mins followed by substrate addition measured after 30 mins by microplate reader analysis
Summary of the method: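 α-Glucosidase 0.1 U/mL and p-NPG 1.0 mM in 0.1 M potassium phosphate pH 6.7; samples in DMSO. Inhibitor preincubated with enzyme 10 min at 37 °C, substrate added, 30 min at 37 °C, stopped with 1 M Na2CO3; absorbance 405 nm with blank correction. Five concentrations, triplicate; IC50 as mean ± SEM of three independent experiments.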

Mus musculus [2] = assay: Hypoglycemic effect in Kunming mouse model of STZ-induced diabetes assessed as reduction in fasting blood glucose level at 50 mg/kg, po measured at 9 hrs post dose by glucometry analysis relative to control; assay type: functional; design: scale not given: the % may be the effect or the level left
Summary of the method: (§1)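 STZ-diabetic Kunming mice (single i.p. streptozotocin 100 mg/kg in citrate buffer pH 4.5, fasting; glucose checked day 7), fasted, dosed orally in 0.5 % CMC–Na with vehicle-only controls. Tail-vein glucometer readings at 0, 1.5, 3, 5, 7 and 9 h post-dose; percent change relative to vehicle group. n = 6; mean ± SEM, one-way ANOVA with post-hoc test.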

Mus musculus [3] = assay: Antihyperglycemic effect in Kunming mouse model of STZ-induced diabetes assessed as reduction in postprandial blood glucose level at 25 mg/kg, po administered 30 mins before sucrose challenge measured after 30 to 90 mins by oral sucrose tolerance test; assay type: functional, organism-based
Summary of the method: (§2)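 Diabetes induced in Kunming mice (4–6 weeks) by single i.p. streptozotocin 100 mg/kg in citrate buffer pH 4.5 under fasting, glucose checked on day 7. Fasted mice dosed orally in 0.5 % CMC–Na (vehicle controls), then sucrose 3 g/kg orally after 30 min; tail-vein glucometer readings at 0–3.0 h post-load. n = 6; mean ± SEM, one-way ANOVA with post-hoc test.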

Mus musculus [4] = assay: Hypoglycemic effect in Kunming mouse model of STZ-induced diabetes assessed as reduction in fasting blood glucose level at 100 mg/kg, po measured at 1.5 hrs post dose by glucometry analysis relative to control; assay type: functional; design: scale not given: the % may be the effect or the level left; summary of the method: as §1
Mus musculus [5] = assay: Hypoglycemic effect in Kunming mouse model of STZ-induced diabetes assessed as reduction in fasting blood glucose level at 50 mg/kg, po measured at 1.5 hrs post dose by glucometry analysis relative to control; assay type: functional; design: scale not given: the % may be the effect or the level left; summary of the method: as §1
Mus musculus [6] = assay: Hypoglycemic effect in Kunming mouse model of STZ-induced diabetes assessed as reduction in fasting blood glucose level at 50 mg/kg, po measured at 7 hrs post dose by glucometry analysis relative to control; assay type: functional; design: scale not given: the % may be the effect or the level left; summary of the method: as §1
Mus musculus [7] = assay: Hypoglycemic effect in Kunming mouse model of STZ-induced diabetes assessed as reduction in fasting blood glucose level at 50 mg/kg, po measured at 3 hrs post dose by glucometry analysis relative to control; assay type: functional; design: scale not given: the % may be the effect or the level left; summary of the method: as §1
Mus musculus [8] = assay: Antihyperglycemic effect in Kunming mouse model of STZ-induced diabetes assessed as reduction in postprandial blood glucose level at 50 and 100 mg/kg, po administered 30 mins before sucrose challenge measured after 30 to 90 mins by oral sucrose tolerance test; assay type: functional, organism-based; summary of the method: as §2
[9] = Competitive inhibition of Saccharomyces cerevisiae alpha-glucosidase using p-nitrophenyl-alpha-D-glucopyranoside as substrate by Lineweaver-Burk plot analysis
Summary of the method: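 Enzyme kinetics run with rising concentrations of 4-nitrophenyl α-D-glucopyranoside and of inhibitor; mode of inhibition assigned from Lineweaver–Burk plots under Michaelis–Menten kinetics.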

Mus musculus [10] = assay: Antihyperglycemic effect in Kunming mouse assessed as reduction in postprandial blood glucose level at 25 mg/kg, po administered 30 mins before sucrose challenge measured after 30 to 90 mins by oral sucrose tolerance test; assay type: functional, organism-based
Summary of the method: (§3)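 Male/female unspecified Kunming mice, 4–6 weeks old, fasted. Oral dosing suspended in 0.5 % CMC–Na (controls given vehicle alone); sucrose 3 g/kg orally 30 min later. Six mice per group; mean ± SEM, one-way ANOVA with Tukey's or Dunnett's test.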

Mus musculus [11] = assay: Antihyperglycemic effect in Kunming mouse assessed as reduction in postprandial blood glucose level at 50 and 100 mg/kg, po administered 30 mins before sucrose challenge measured after 30 to 90 mins by oral sucrose tolerance test; assay type: functional, organism-based; summary of the method: as §3
Mus musculus [12] = assay: Hypoglycemic effect in Kunming mouse model of STZ-induced diabetes assessed as reduction in fasting blood glucose level at 100 mg/kg, po measured at 7 hrs post dose by glucometry analysis relative to control; assay type: functional; design: scale not given: the % may be the effect or the level left; summary of the method: as §1
Mus musculus [13] = assay: Hypoglycemic effect in Kunming mouse model of STZ-induced diabetes assessed as reduction in fasting blood glucose level at 100 mg/kg, po measured at 3 hrs post dose by glucometry analysis relative to control; assay type: functional; design: scale not given: the % may be the effect or the level left; summary of the method: as §1
Mus musculus [14] = assay: Hypoglycemic effect in Kunming mouse assessed as reduction in fasting blood glucose level at 25 to 100 mg/kg, po measured at 1.5 to 9 hrs post dose by glucometry analysis; assay type: functional, organism-based
Summary of the method: (§4)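 Fasted normal Kunming mice (4–6 weeks) given single oral dose suspended in 0.5 % CMC–Na; control group received vehicle only. Tail-vein glucose measured by glucometer at 0, 1.5, 3, 5, 7 and 9 h after administration. Six mice per group; mean ± SEM, one-way ANOVA followed by Tukey's or Dunnett's test versus control.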

Mus musculus [15] = assay: Hypoglycemic effect in Kunming mouse model of STZ-induced diabetes assessed as reduction in fasting blood glucose level at 50 mg/kg, po measured at 5 hrs post dose by glucometry analysis relative to control; assay type: functional; design: scale not given: the % may be the effect or the level left; summary of the method: as §1
Mus musculus [16] = assay: Hypoglycemic effect in Kunming mouse model of STZ-induced diabetes assessed as reduction in fasting blood glucose level at 100 mg/kg, po measured at 5 hrs post dose by glucometry analysis relative to control; assay type: functional; design: scale not given: the % may be the effect or the level left; summary of the method: as §1
Mus musculus [17] = assay: Hypoglycemic effect in Kunming mouse model of STZ-induced diabetes assessed as reduction in fasting blood glucose level at 100 mg/kg, po measured at 9 hrs post dose by glucometry analysis relative to control; assay type: functional; design: scale not given: the % may be the effect or the level left; summary of the method: as §1
Mus musculus [18] = assay: Hypoglycemic effect in Kunming mouse assessed as reduction in fasting blood glucose level at 10 mg/kg, po measured at 1.5 to 9 hrs post dose by glucometry analysis; assay type: functional, organism-based; summary of the method: as §4
Mus musculus [19] = assay: Hypoglycemic effect in Kunming mouse model of STZ-induced diabetes assessed as reduction in fasting blood glucose level at 10 mg/kg, po measured at 1.5 to 9 hrs post dose by glucometry analysis; assay type: functional, organism-based; summary of the method: as §1

- IC50 [1]: 233 µM
Structure (SMILES): O=c1c(O)c(-c2cc(O)c(OCCOCCOCCO)c(O)c2)oc2cc(O)cc(O)c12

- IC50 [1]: 9.3 µM
- Ki [9]: 10.3 µM
Structure (SMILES): Cc1ccc(S(=O)(=O)N(CCO)CCOc2c(O)cc(-c3oc4cc(O)cc(O)c4c(=O)c3O)cc2O)cc1
- Activity (Mus musculus [2]): 61.5%
- Activity (Mus musculus [3]): inactive
- Activity (Mus musculus [4]): 37%
- Activity (Mus musculus [5]): 27.8%
- Activity (Mus musculus [6]): 59.6%
- Activity (Mus musculus [7]): 35.9%
- Activity (Mus musculus [8]): Active
- Activity (Mus musculus [10]): inactive
- Activity (Mus musculus [11]): Active
- Activity (Mus musculus [12]): 65.4%
- Activity (Mus musculus [13]): 45.1%
- Activity (Mus musculus [14]): inactive
- Activity (Mus musculus [15]): 47.3%
- Activity (Mus musculus [16]): 60%
- Activity (Mus musculus [17]): 67.3%

- IC50 [1]: 319 µM
Structure (SMILES): O=c1c(O)c(-c2cc(O)c(O)c(O)c2)oc2cc(O)cc(O)c12 [MYRICETIN]

- IC50 [1]: 41.1 µM
Structure (SMILES): O=c1c(O)c(-c2cc(O)c(OCCN(CCO)c3ccccc3)c(O)c2)oc2cc(O)cc(O)c12

- IC50 [1]: 43.8 µM
Structure (SMILES): O=c1c(O)c(-c2cc(O)c(OCCOCCO)c(O)c2)oc2cc(O)cc(O)c12

- IC50 [1]: 634 µM
Structure (SMILES): O=C1c2c(O)cc(O)cc2O[C@H](c2cc(O)c(O)c(O)c2)[C@H]1O [AMPELOPSIN]

Structure (SMILES): COc1ccc(Cl)cc1C(=O)NCCc1ccc(S(=O)(=O)NC(=O)NC2CCCCC2)cc1
- Activity (Mus musculus [18]): Active
- Activity (Mus musculus [19]): Active

- IC50 [1]: 838 µM
Structure (SMILES): C[C@@H]1O[C@@H](Oc2c(-c3cc(O)c(O)c(O)c3)oc3cc(O)cc(O)c3c2=O)[C@H](O)[C@H](O)[C@H]1O

- IC50 [1]: 84.5 µM
Structure (SMILES): O=c1c(O)c(-c2cc(O)c(OCCO)c(O)c2)oc2cc(O)cc(O)c12

- IC50 [1]: 720 µM
Structure (SMILES): C[C@@H]1O[C@@H](O[C@@H]2[C@@H](O)[C@H](O)[C@H](O[C@H]3[C@H](O)[C@@H](O)C(O)O[C@@H]3CO)O[C@H]2CO)[C@@H](O)[C@H](O)[C@H]1N[C@H]1C=C(CO)[C@@H](O)[C@H](O)[C@H]1O (stereo partly drawn)

- IC50 [1]: 463 µM
Structure (SMILES): O=c1c(O)c(-c2cc(O)c(OCCOCCOCCOCCO)c(O)c2)oc2cc(O)cc(O)c12
